This is an account of results in ChEMBL document CHEMBL3393015, “Design, synthesis and evaluation of marinopyrrole derivatives as selective inhibitors of Mcl-1 binding to pro-apoptotic Bim and dual Mcl-1/Bcl-xL inhibitors” (Eur J Med Chem, 2015).

Activity calls are given as the source filed them. The rule behind the calls is not given here.

In general, IC50 refers to the concentration needed to halve the response being measured. Read a low IC50 as higher potency.

The target in experiment [1] is Induced myeloid leukemia cell differentiation protein Mcl-1/Bcl-2-like protein 11 (Homo sapiens, UniProt Q07820). In words: Inhibition of Mcl1/Bim (unknown origin) by ELISA. It is filed as protein assay. (In general: An ELISA detects its analyte on a solid surface through an enzyme-linked reagent.)
Induced myeloid leukemia cell differentiation protein Mcl-1/Bcl-2-like protein 11, sequence (Q07820 whole entry): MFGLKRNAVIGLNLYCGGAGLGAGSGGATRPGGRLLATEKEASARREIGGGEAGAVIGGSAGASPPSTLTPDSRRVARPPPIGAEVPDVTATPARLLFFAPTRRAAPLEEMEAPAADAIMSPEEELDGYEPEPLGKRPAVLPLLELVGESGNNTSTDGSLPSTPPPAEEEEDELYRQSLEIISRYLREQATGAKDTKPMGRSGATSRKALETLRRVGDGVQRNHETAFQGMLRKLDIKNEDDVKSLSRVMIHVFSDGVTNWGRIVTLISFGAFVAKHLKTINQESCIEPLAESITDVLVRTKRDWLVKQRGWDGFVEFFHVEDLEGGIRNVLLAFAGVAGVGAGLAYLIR
Induced myeloid leukemia cell differentiation protein Mcl-1/Bcl-2-like protein 11, sequence (O43521 whole entry, further chain): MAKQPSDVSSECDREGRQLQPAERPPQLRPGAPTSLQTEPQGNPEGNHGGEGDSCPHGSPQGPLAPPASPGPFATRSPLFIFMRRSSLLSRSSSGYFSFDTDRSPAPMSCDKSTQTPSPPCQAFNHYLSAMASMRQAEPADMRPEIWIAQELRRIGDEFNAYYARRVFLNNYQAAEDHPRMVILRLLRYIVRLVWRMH
The target in experiment [2] is Bcl-xL/Bcl-2-like protein 11 (Homo sapiens, UniProt Q07817). Nature of the experiment: Inhibition of Bcl-xL/Bim (unknown origin) by ELISA. In kind it is protein assay.
Bcl-xL/Bcl-2-like protein 11, sequence (Q07817 whole entry): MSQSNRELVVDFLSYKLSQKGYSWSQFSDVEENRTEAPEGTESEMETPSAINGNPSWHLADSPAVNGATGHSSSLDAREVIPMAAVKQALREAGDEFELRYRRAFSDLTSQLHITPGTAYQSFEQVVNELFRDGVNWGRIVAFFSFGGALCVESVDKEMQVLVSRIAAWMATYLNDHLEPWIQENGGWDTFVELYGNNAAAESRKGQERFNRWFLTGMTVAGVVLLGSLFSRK
Bcl-xL/Bcl-2-like protein 11, sequence (O43521 whole entry, further chain): as the sequence (O43521 whole entry, further chain) above
For experiment [3], the system named is MDA-MB-468. Nature of the experiment: Reduction in Mcl1 level in human MDA-MB-468 cells at 10 uM. In kind it is functional, cell-based. Put shortly: (§1)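 Human MDA-MB-468 breast cancer cells were exposed to the derivatives at 3 μM, and some at up to 10 μM. Cells were then processed for western blotting. Read-outs were Mcl-1 protein level and caspase 3 cleavage, used as the apoptosis marker.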

Experiment [4] deals with MDA-MB-468. In words: Induction of apoptosis in human MDA-MB-468 cells assessed as caspase 3 activity at 3 uM for 16 hrs.
Experiment [5] deals with MDA-MB-468. In words: Reduction in Mcl1 level in human MDA-MB-468 cells at 3 uM. It is filed as functional, cell-based. Put shortly:
as §1

Experiment [6] concerns MDA-MB-468. Nature of the experiment: Induction of apoptosis in human MDA-MB-468 cells assessed as caspase 3 activity at 10 uM for 16 hrs. In kind it is functional, cell-based. Put shortly:
as §1

For `O=C(c1ccc(-c2cn(-c3ccccc3)nn2)cc1O)c1[nH]c(Cl)c(Cl)c1-n1c(C(=O)c2ccc(-c3cn(-c4ccccc4)nn3)cc2O)cc(Cl)c1Cl`, the results for the IC50 in experiment [1] and in experiment [2] were 1.5 µM and 0.8 µM, respectively.
Take `O=C(c1ccccc1O)c1[nH]c(Cl)c(Cl)c1-n1c(C(=O)c2ccc(F)cc2O)cc(Cl)c1Cl`: the figures for the IC50 in experiment [1] and in experiment [2] were 9.6 µM and 21.3 µM, respectively. In addition, the outcome in experiment [3] and in experiment [4] was Active.
With `CCOC(=O)CSc1ccc(C(=O)c2[nH]c(Cl)c(Cl)c2-n2c(C(=O)c3ccc(SCC(=O)OCC)cc3O)cc(Cl)c2Cl)c(O)c1`, the result in experiment [5] was inactive.
`O=C(c1ccc(P(=O)(O)O)cc1O)c1[nH]c(Cl)c(Cl)c1-n1c(C(=O)c2ccc(P(=O)(O)O)cc2O)cc(Cl)c1Cl`: the result in experiment [3] and in experiment [6] was inactive.
On to `O=C(O)CSc1ccc(C(=O)c2[nH]c(Cl)c(Cl)c2-n2c(C(=O)c3ccc(SCC(=O)O)cc3O)cc(Cl)c2Cl)c(O)c1`, for which, in experiment [2], the IC50 was greater than 100 µM. For the same compound, the result in experiment [3] and in experiment [6] was inactive.
Regarding `O=C(c1ccc(O)cc1O)c1[nH]c(Cl)c(Cl)c1-n1c(C(=O)c2ccc(O)cc2O)cc(Cl)c1Cl`, the figures for the IC50 in experiment [1] and in experiment [2] were 39.5 µM and greater than 50 µM, respectively. The result in experiment [3] and in experiment [6] was inactive.
As to `O=C(c1ccc(-c2cn(Cc3ccccc3)nn2)cc1O)c1[nH]c(Cl)c(Cl)c1-n1c(C(=O)c2ccc(-c3cn(Cc4ccccc4)nn3)cc2O)cc(Cl)c1Cl`, the IC50 in experiment [1] was found to be 3.3 µM; in experiment [2], 1.6 µM. For the same compound, the outcome in experiment [3] and in experiment [6] was inactive.
Regarding `CCOC(=O)Cn1cc(-c2ccc(C(=O)c3[nH]c(Cl)c(Cl)c3-n3c(C(=O)c4ccc(-c5cn(CC(=O)OCC)nn5)cc4O)cc(Cl)c3Cl)c(O)c2)nn1`, the IC50 in experiment [2] was greater than 100 µM. In addition, the result in experiment [3] and in experiment [6] was inactive.
With `C=Cc1ccc(C(=O)c2[nH]c(Cl)c(Cl)c2-n2c(C(=O)c3ccc(C=C)cc3O)cc(Cl)c2Cl)c(O)c1`, the IC50 worked out at 3.7 µM in experiment [1] and 3.5 µM in experiment [2]. Besides, the result in experiment [3] and in experiment [4] was Active.
For the compound `CC(C)(C)OC(=O)Cn1cc(-c2cc(O)c(C(=O)c3[nH]c(Cl)c(Cl)c3-n3c(C(=O)c4cc(Cl)c(-c5cn(CC(=O)OC(C)(C)C)nn5)cc4O)cc(Cl)c3Cl)cc2Cl)nn1`, the values for the IC50 in experiment [1] and in experiment [2] were 1.6 µM and 14 µM, respectively.
On to `C#Cc1ccc(C(=O)c2[nH]c(Cl)c(Cl)c2-n2c(C(=O)c3ccc(C#C)cc3O)cc(Cl)c2Cl)c(O)c1`, for which the outcome in experiment [3] and in experiment [4] was Active.
On to `CC1(C)CCC(c2ccc(Cl)cc2)=C(CN2CCN(c3ccc(C(=O)NS(=O)(=O)c4ccc(N[C@H](CCN5CCOCC5)CSc5ccccc5)c(S(=O)(=O)C(F)(F)F)c4)cc3)CC2)C1`, for which, in experiment [5], the result was inactive.
As to `CCc1ccc(C(=O)c2[nH]c(Cl)c(Cl)c2-n2c(C(=O)c3ccc(CC)cc3O)cc(Cl)c2Cl)c(O)c1`, the result in experiment [3] and in experiment [4] was Active.
On to `CC(C)(C)OC(=O)Cn1cc(-c2ccc(C(=O)c3[nH]c(Cl)c(Cl)c3-n3c(C(=O)c4ccc(-c5cn(CC(=O)OC(C)(C)C)nn5)cc4O)cc(Cl)c3Cl)c(O)c2)nn1`, for which the values for the IC50 in experiment [1] and in experiment [2] were 5.1 µM and 8.1 µM, respectively. Besides, the outcome in experiment [3] and in experiment [6] was inactive.
Turning to `O=C(c1cc(Cl)c(O)cc1O)c1[nH]c(Cl)c(Cl)c1-n1c(C(=O)c2cc(Cl)c(O)cc2O)cc(Cl)c1Cl`, the IC50 in experiment [1] was 10.7 µM; in experiment [2], greater than 50 µM. The result in experiment [3] and in experiment [6] was inactive.
Regarding `O=C(c1ccccc1O)c1[nH]c(Cl)c(Cl)c1-n1c(C(=O)c2cc(F)ccc2O)cc(Cl)c1Cl`, the IC50 in experiment [1] came to 8.9 µM; in experiment [2] it was 13.3 µM. Moreover, the result in experiment [3] and in experiment [6] was Active.
On to `O=C(O)Cn1cc(-c2ccc(C(=O)c3[nH]c(Cl)c(Cl)c3-n3c(C(=O)c4ccc(-c5cn(CC(=O)O)nn5)cc4O)cc(Cl)c3Cl)c(O)c2)nn1`, for which the IC50 in experiment [2] was greater than 50 µM. The result in experiment [3] and in experiment [6] was inactive.
`COc1ccccc1C(=O)c1[nH]c(Cl)c(Cl)c1-n1c(C(=O)c2ccc(Cl)cc2OC)cc(Cl)c1Cl`: the IC50 in experiment [1] was determined as 8 µM; in experiment [2], 9.5 µM. The result in experiment [3] and in experiment [6] was inactive.
In the case of `Cc1cc(O)c(C(=O)c2[nH]c(Cl)c(Cl)c2-n2c(C(=O)c3cc(Cl)c(C)cc3O)cc(Cl)c2Cl)cc1Cl`, the outcome in experiment [3] and in experiment [4] was Active.
As to `O=C(c1ccccc1O)c1[nH]c(Cl)c(Cl)c1-n1c(C(=O)c2c(O)cccc2F)cc(Cl)c1Cl`, the IC50 in experiment [1] came to 13.1 µM; in experiment [2] it was 43.7 µM. The result in experiment [3] and in experiment [6] was inactive.
Take `CCOC(=O)Cn1cc(-c2cc(O)c(C(=O)c3[nH]c(Cl)c(Cl)c3-n3c(C(=O)c4cc(Cl)c(-c5cn(CC(=O)OCC)nn5)cc4O)cc(Cl)c3Cl)cc2Cl)nn1`: the IC50 in experiment [2] is greater than 100 µM. The outcome in experiment [3] and in experiment [6] was inactive.
`O=C(c1ccccc1O)c1[nH]c(Cl)c(Cl)c1-n1c(C(=O)c2cc(Cl)ccc2O)cc(Cl)c1Cl`: the IC50 is 3.9 µM in experiment [1] and 18.3 µM in experiment [2]. The outcome in experiment [3] and in experiment [4] was inactive.
With `Cn1c(Cl)c(Cl)c(-n2c(C(=O)c3ccccc3O)cc(Cl)c2Cl)c1C(=O)c1ccccc1O`, the IC50 in experiment [1] was greater than 100 µM; in experiment [2] it was 7.9 µM.
`O=C(c1ccccc1O)c1[nH]c(Cl)c(Cl)c1-n1c(C(=O)c2cccc(Cl)c2O)cc(Cl)c1Cl`: the results for the IC50 in experiment [1] and in experiment [2] were 4.1 µM and 10.1 µM, respectively.
`O=C(O)Cn1cc(-c2cc(O)c(C(=O)c3[nH]c(Cl)c(Cl)c3-n3c(C(=O)c4cc(Cl)c(-c5cn(CC(=O)O)nn5)cc4O)cc(Cl)c3Cl)cc2Cl)nn1`: in experiment [2], the IC50 is greater than 50 µM. The result in experiment [3] and in experiment [6] was inactive.
For `O=C(c1ccc(-c2cn(C3CCCCC3)nn2)cc1O)c1[nH]c(Cl)c(Cl)c1-n1c(C(=O)c2ccc(-c3cn(C4CCCCC4)nn3)cc2O)cc(Cl)c1Cl`, the IC50 in experiment [1] worked out at 1.4 µM; in experiment [2], 3.8 µM. For the same compound, the outcome in experiment [3] and in experiment [6] was inactive.
Turning to `COc1ccccc1C(=O)c1c(-n2c(C(=O)c3ccccc3OC)cc(Cl)c2Cl)c(Cl)c(Cl)n1C`, the IC50 came out at 15.5 µM in experiment [1] and 64.9 µM in experiment [2].
For `O=C(c1ccc(OS(=O)(=O)C(F)(F)F)cc1O)c1[nH]c(Cl)c(Cl)c1-n1c(C(=O)c2ccccc2O)cc(Cl)c1Cl`, the IC50 in experiment [1] worked out at 1 µM; in experiment [2], 2.1 µM. In addition, the outcome in experiment [3] and in experiment [4] was Active.
As for `O=C(c1ccc(C(F)(F)F)cc1O)c1[nH]c(Cl)c(Cl)c1-n1c(C(=O)c2ccc(C(F)(F)F)cc2O)cc(Cl)c1Cl`, the IC50 in experiment [1] worked out at 8.1 µM; in experiment [2], 9.7 µM. Also, the result in experiment [3] and in experiment [4] was Active.
Take `O=C(c1ccccc1O)c1[nH]c(Cl)c(Cl)c1-n1c(C(=O)c2ccc(Cl)cc2O)cc(Cl)c1Cl`: the IC50 was determined as 6.5 µM in experiment [1] and 9.2 µM in experiment [2]. Besides, the result in experiment [3] and in experiment [6] was Active.
On to `CCCCCCCCn1cc(-c2ccc(C(=O)c3[nH]c(Cl)c(Cl)c3-n3c(C(=O)c4ccc(-c5cn(CCCCCCC)nn5)cc4O)cc(Cl)c3Cl)c(O)c2)nn1`, for which the IC50 came to 0.6 µM in experiment [1] and 0.5 µM in experiment [2].
For the compound `O=C(c1ccccc1O)c1[nH]c(Cl)c(Cl)c1-n1c(C(=O)c2ccccc2O)cc(Cl)c1Cl`, in experiment [2], the IC50 amounted to 16.4 µM.
